Laboratory results published in ChEMBL document CHEMBL3414560, “Discovery of 4-(dihydropyridinon-3-yl)amino-5-methylthieno[2,3-d]pyrimidine derivatives as potent Mnk inhibitors: synthesis, structure-activity relationship analysis and biological evaluation” (Eur J Med Chem, 2015).
Each block holds one molecule with its values, some of them ahead of it. Activity calls are given as the source filed them. The rule behind the calls is not given here.

Key:
MV4-11 [1] = assay: Growth inhibition of human MV4-11 cells after 72 hrs by resazurin assay; assay type: functional; conditions: MV4-11, 72 h
MV4-11 [2] = assay: Induction of apoptosis in human MV4-11 cells at 10 uM after 24 hrs by FITC annexin-V/PI staining based flow cytometry; assay type: functional
How it was run: (§1)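 MV-4-11 cells seeded at 8 × 10^4, overnight at 37 °C, 5% CO2, then treated 24 h (DMSO diluent control); pellets collected (300 × g, 5 min), stained with FITC annexin V/PI kit and analysed by flow cytometry within 1 h; apoptotic = annexin V+/PI− plus annexin V+/PI+ cells.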

MV4-11 [3] = assay: Induction of caspase-3/7 activation in human MV4-11 cells at 10 uM after 24 hrs; assay type: functional, cell-based
How it was run: (§2)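 MV-4-11 cells treated 24 h, DMSO diluent as control; caspase-3/7 activity measured with Apo-ONE homogeneous caspase-3/7 kit per manufacturer, read on plate reader; expressed as relative activity.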

MV4-11 [4] = assay: Induction of cell cycle arrest in human MV4-11 cells assessed as accumulation at G1 phase at 10 uM after 24 hrs by FITC propidium iodide staining based flow cytometry (reference value: 58.1%); assay type: functional
MV4-11 [5] = assay: Induction of cell cycle arrest in human MV4-11 cells assessed as accumulation at subG1 phase at 10 uM after 24 hrs by FITC propidium iodide staining based flow cytometry (reference value: 7.7%); assay type: functional
MV4-11 [6] = assay: Induction of cell cycle arrest in human MV4-11 cells assessed as accumulation at S phase at 10 uM after 24 hrs by FITC propidium iodide staining based flow cytometry (reference value: 16.7%); assay type: functional
MV4-11 [7] = assay: Induction of cell cycle arrest in human MV4-11 cells assessed as accumulation at G2/M phase at 10 uM after 24 hrs by FITC propidium iodide staining based flow cytometry (reference value: 17.5%); assay type: functional
MV4-11 [8] = assay: Induction of apoptosis in human MV4-11 cells assessed as reduction in Mcl1 expression at 10 uM after 24 hrs by Western blotting method; assay type: functional, cell-based
How it was run: (§3)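 MV-4-11 cells in RPMI-1640 with 10% FBS, exposed 24 h (DMSO diluent control); Western blot probing Mnk1, eIF4E, p-eIF4E Ser209, Bcl-2, Mcl-1, cyclin D1, PARP, cleaved PARP; β-actin as loading control; HRP-conjugated anti-mouse/anti-rabbit IgG secondaries.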

MV4-11 [9] = assay: Induction of apoptosis in human MV4-11 cells assessed as induction of PARP cleavage expression at 10 uM after 24 hrs by Western blotting method; assay type: functional, cell-based; how it was run: as §3
MV4-11 [10] = assay: Reduction in cyclin D1 expression in human MV4-11 cells at 10 uM after 24 hrs by Western blotting method; assay type: functional, cell-based
How it was run: (§4)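 MV-4-11 AML cells grown in RPMI-1640 with 10% FBS, treated 24 h at the stated concentration against a DMSO diluent control. Lysates probed by Western blot for cyclin D1, with β-actin as loading control and HRP-conjugated anti-mouse/anti-rabbit IgG secondaries.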

MV4-11 [11] = assay: Induction of apoptosis in human MV4-11 cells assessed as viable cells level at 10 uM after 24 hrs by FITC annexin-V/PI staining based flow cytometry (reference value: 91.49%); assay type: functional; how it was run: as §1
MV4-11 [12] = assay: Induction of apoptosis in human MV4-11 cells assessed as early apoptotic cells level at 10 uM after 24 hrs by FITC annexin-V/PI staining based flow cytometry (reference value: 3.02%); assay type: functional; how it was run: as §1
MV4-11 [13] = assay: Induction of apoptosis in human MV4-11 cells assessed as late apoptotic cells level at 10 uM after 24 hrs by FITC annexin-V/PI staining based flow cytometry (reference value: 5.4%); assay type: functional; how it was run: as §1
MV4-11 [14] = assay: Induction of apoptosis in human MV4-11 cells assessed as necrotic cells level at 10 uM after 24 hrs by FITC annexin-V/PI staining based flow cytometry (reference value: 0.1%); assay type: functional; how it was run: as §1
[15] = target: T1, MAP kinase-interacting serine/threonine-protein kinase 1 (Homo sapiens, UniProt Q9BUB5); conditions: MV4-11, 10 uM
Target sequence in this assay (Q9BUB5 whole entry, looked up): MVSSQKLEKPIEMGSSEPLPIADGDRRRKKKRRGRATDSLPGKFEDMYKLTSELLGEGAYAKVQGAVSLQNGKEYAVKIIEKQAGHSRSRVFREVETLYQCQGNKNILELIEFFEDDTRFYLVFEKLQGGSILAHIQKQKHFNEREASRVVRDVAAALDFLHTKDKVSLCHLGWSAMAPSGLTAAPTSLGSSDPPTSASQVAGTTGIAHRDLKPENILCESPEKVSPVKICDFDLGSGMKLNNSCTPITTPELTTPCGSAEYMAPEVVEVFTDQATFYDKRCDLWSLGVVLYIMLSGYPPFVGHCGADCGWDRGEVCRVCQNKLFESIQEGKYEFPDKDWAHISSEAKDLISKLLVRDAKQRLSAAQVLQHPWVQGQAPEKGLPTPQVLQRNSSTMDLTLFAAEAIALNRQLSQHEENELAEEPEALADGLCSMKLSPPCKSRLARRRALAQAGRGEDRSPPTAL

[16] = target: T1, MAP kinase-interacting serine/threonine-protein kinase 1; assay: Inhibition of Mnk1 (unknown origin) pre-incubated for 10 mins before eIF4E peptide substrate addition by ADP-Glo kinase assay
Target sequence in this assay (Q9BUB5 whole entry): as the sequence (Q9BUB5 whole entry, looked up) above

[17] = target: MAP kinase-interacting serine/threonine-protein kinase 2 (Homo sapiens, UniProt Q9HBH9); assay: Inhibition of Mnk2 (unknown origin) pre-incubated for 10 mins before eIF4E peptide substrate addition by ADP-Glo kinase assay
[18] = target: CDK2/Cyclin A2 (Homo sapiens) (UniProt P24941+P20248); assay: Inhibition of CDK2/cyclinA (unknown origin) assessed as reduction in kinase activity at 10 uM using ATP; assay type: protein-complex assay
[19] = target: CDK9/cyclin T1 (Homo sapiens) (UniProt O60563+P50750); assay: Inhibition of CDK9/cyclinT1 (unknown origin) assessed as reduction in kinase activity at 10 uM using ATP; assay type: protein-complex assay
[20] = target: Mitogen-activated protein kinase 1 (Homo sapiens) (UniProt P28482); assay: Inhibition of MAPK1 (unknown origin) assessed as reduction in kinase activity at 10 uM using ATP
[21] = target: Serine/threonine-protein kinase mTOR (Homo sapiens) (UniProt P42345); assay: Inhibition of mTOR (unknown origin) assessed as reduction in kinase activity at 10 uM using ATP
[22] = target: RAC-alpha serine/threonine-protein kinase (Homo sapiens) (UniProt P31749); assay: Inhibition of PKBalpha (unknown origin) assessed as reduction in kinase activity at 10 uM using ATP
[23] = target: Mitogen-activated protein kinase 14 (Homo sapiens) (UniProt Q16539); assay: Inhibition of SAPK2a (unknown origin) assessed as reduction in kinase activity at 10 uM using ATP
Homo sapiens = species: Homo sapiens; assay: Inhibition of PI3K (unknown origin) assessed as reduction in kinase activity at 10 uM using ATP
[24] = target: Receptor-type tyrosine-protein kinase FLT3 (Homo sapiens) (UniProt P36888); assay: Inhibition of FLT3 (unknown origin) assessed as reduction in kinase activity at 10 uM using ATP
[25] = target: Serine/threonine-protein kinase pim-1 (Homo sapiens) (UniProt P11309); assay: Inhibition of PIM1 (unknown origin) assessed as reduction in kinase activity at 10 uM using ATP
MV4-11 [26] = assay: Induction of apoptosis in human MV4-11 cells at 20 uM after 24 hrs by FITC annexin-V/PI staining based flow cytometry; assay type: functional; how it was run: as §1
MV4-11 [27] = assay: Induction of caspase-3/7 activation in human MV4-11 cells at 20 uM after 24 hrs; assay type: functional, cell-based; how it was run: as §2
MV4-11 [28] = assay: Induction of cell cycle arrest in human MV4-11 cells assessed as accumulation at G1 phase at 20 uM after 24 hrs by FITC propidium iodide staining based flow cytometry (reference value: 58.1%); assay type: functional
MV4-11 [29] = assay: Induction of cell cycle arrest in human MV4-11 cells assessed as accumulation at subG1 phase at 20 uM after 24 hrs by FITC propidium iodide staining based flow cytometry (reference value: 7.7%); assay type: functional
MV4-11 [30] = assay: Induction of cell cycle arrest in human MV4-11 cells assessed as accumulation at S phase at 20 uM after 24 hrs by FITC propidium iodide staining based flow cytometry (reference value: 16.7%); assay type: functional
MV4-11 [31] = assay: Induction of cell cycle arrest in human MV4-11 cells assessed as accumulation at G2/M phase at 20 uM after 24 hrs by FITC propidium iodide staining based flow cytometry (reference value: 17.5%); assay type: functional
[32] = target: T1, MAP kinase-interacting serine/threonine-protein kinase 1; assay: Inhibition of Mnk1 in human MV4-11 cells assessed as reduction in eIF4E Ser209 phosphorylation at 20 uM after 24 hrs by Western blotting method; assay type: cell-based; how it was run: as §3
Target sequence in this assay (Q9BUB5 whole entry, looked up): as above

MV4-11 [33] = assay: Effect on total Mnk1 protein level in human MV4-11 cells at 20 uM after 24 hrs by Western blotting method; assay type: functional, cell-based; how it was run: as §3
MV4-11 [34] = assay: Effect on total eIF4E protein level in human MV4-11 cells at 20 uM after 24 hrs by Western blotting method; assay type: functional, cell-based; how it was run: as §3
MV4-11 [35] = assay: Induction of apoptosis in human MV4-11 cells assessed as reduction in Mcl1 expression at 20 uM after 24 hrs by Western blotting method; assay type: functional, cell-based; how it was run: as §3
MV4-11 [36] = assay: Induction of apoptosis in human MV4-11 cells assessed as induction of PARP cleavage expression at 20 uM after 24 hrs by Western blotting method; assay type: functional, cell-based; how it was run: as §3
MV4-11 [37] = assay: Reduction in cyclin D1 expression in human MV4-11 cells at 20 uM after 24 hrs by Western blotting method; assay type: functional, cell-based; how it was run: as §4
MV4-11 [38] = assay: Induction of apoptosis in human MV4-11 cells assessed as viable cells level at 20 uM after 24 hrs by FITC annexin-V/PI staining based flow cytometry (reference value: 91.49%); assay type: functional; how it was run: as §1
MV4-11 [39] = assay: Induction of apoptosis in human MV4-11 cells assessed as early apoptotic cells level at 20 uM after 24 hrs by FITC annexin-V/PI staining based flow cytometry (reference value: 3.02%); assay type: functional; how it was run: as §1
MV4-11 [40] = assay: Induction of apoptosis in human MV4-11 cells assessed as late apoptotic cells level at 20 uM after 24 hrs by FITC annexin-V/PI staining based flow cytometry (reference value: 5.4%); assay type: functional; how it was run: as §1
MV4-11 [41] = assay: Induction of apoptosis in human MV4-11 cells assessed as necrotic cells level at 20 uM after 24 hrs by FITC annexin-V/PI staining based flow cytometry (reference value: 0.1%); assay type: functional; how it was run: as §1

Sequence of Receptor-type tyrosine-protein kinase FLT3 (Homo sapiens) (P36888 whole entry): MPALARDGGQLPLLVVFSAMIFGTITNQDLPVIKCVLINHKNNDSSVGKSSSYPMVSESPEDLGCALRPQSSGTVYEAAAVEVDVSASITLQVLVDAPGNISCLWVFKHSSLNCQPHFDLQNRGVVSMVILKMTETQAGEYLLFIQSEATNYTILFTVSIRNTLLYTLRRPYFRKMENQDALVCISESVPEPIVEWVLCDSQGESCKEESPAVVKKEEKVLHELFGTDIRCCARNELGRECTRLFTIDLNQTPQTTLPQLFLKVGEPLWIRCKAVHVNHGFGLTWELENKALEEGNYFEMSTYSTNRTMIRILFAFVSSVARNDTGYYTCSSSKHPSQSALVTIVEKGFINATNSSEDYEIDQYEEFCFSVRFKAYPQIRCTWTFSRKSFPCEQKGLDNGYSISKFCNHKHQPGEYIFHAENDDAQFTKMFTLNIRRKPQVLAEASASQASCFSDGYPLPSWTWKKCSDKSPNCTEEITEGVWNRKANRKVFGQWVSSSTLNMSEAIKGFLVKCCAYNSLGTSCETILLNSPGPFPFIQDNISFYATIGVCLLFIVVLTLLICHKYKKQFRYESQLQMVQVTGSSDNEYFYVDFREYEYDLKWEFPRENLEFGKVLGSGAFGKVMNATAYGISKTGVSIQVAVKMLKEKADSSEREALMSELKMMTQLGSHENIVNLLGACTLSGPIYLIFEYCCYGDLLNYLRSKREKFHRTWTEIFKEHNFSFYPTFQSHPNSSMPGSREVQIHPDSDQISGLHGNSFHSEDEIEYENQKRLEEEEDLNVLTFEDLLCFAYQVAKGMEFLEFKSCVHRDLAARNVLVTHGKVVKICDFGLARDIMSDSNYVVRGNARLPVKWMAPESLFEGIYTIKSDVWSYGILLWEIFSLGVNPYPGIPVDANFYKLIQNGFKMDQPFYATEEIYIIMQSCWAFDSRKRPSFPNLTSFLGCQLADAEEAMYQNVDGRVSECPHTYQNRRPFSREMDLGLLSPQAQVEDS
Sequence of Mitogen-activated protein kinase 1 (Homo sapiens) (P28482 whole entry): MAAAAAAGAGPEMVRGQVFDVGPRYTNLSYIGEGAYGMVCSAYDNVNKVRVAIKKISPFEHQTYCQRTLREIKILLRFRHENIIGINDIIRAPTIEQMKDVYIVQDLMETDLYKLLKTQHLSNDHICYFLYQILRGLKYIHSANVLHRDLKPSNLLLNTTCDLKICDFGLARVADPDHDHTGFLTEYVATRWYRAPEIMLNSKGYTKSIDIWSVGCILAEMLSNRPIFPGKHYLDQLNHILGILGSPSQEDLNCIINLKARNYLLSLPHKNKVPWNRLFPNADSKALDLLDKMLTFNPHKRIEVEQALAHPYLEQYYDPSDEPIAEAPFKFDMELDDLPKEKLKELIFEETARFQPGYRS
Sequence of MAP kinase-interacting serine/threonine-protein kinase 2 (Q9HBH9 whole entry): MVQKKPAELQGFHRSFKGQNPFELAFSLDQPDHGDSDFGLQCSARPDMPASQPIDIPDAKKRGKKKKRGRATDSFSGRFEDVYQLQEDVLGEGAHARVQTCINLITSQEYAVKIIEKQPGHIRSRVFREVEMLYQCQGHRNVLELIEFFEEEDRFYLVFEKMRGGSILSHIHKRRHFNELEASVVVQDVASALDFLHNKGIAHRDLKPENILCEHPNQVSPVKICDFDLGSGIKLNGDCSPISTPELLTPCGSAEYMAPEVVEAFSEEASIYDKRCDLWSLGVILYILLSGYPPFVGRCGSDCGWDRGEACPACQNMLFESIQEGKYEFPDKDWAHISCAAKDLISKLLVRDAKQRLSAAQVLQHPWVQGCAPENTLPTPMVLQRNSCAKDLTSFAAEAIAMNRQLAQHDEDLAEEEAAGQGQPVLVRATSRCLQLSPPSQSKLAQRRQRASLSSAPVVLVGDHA
Sequence of Mitogen-activated protein kinase 14 (Homo sapiens) (Q16539 whole entry): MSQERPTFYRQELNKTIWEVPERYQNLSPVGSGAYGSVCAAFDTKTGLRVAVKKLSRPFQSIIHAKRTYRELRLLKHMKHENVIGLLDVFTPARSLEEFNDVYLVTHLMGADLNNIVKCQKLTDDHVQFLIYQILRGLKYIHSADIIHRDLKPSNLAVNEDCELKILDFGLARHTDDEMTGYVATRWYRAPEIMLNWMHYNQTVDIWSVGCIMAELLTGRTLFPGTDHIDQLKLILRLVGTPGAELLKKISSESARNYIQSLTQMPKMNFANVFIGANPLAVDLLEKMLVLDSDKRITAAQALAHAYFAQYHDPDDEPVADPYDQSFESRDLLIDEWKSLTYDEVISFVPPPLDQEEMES
Sequence of RAC-alpha serine/threonine-protein kinase (Homo sapiens) (P31749 whole entry): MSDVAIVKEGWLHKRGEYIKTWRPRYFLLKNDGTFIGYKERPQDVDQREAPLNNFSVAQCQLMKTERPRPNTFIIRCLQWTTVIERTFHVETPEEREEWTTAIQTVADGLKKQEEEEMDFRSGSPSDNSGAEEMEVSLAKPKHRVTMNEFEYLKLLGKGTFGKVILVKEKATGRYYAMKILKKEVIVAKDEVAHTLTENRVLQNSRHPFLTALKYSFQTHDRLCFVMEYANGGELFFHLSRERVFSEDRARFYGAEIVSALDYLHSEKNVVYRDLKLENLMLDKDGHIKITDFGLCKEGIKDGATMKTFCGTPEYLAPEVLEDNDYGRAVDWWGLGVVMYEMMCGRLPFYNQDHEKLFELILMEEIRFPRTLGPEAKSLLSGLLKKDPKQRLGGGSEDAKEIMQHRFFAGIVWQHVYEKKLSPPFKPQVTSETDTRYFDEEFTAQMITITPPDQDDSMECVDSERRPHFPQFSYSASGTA
Sequence of Serine/threonine-protein kinase pim-1 (Homo sapiens) (P11309 whole entry, looked up): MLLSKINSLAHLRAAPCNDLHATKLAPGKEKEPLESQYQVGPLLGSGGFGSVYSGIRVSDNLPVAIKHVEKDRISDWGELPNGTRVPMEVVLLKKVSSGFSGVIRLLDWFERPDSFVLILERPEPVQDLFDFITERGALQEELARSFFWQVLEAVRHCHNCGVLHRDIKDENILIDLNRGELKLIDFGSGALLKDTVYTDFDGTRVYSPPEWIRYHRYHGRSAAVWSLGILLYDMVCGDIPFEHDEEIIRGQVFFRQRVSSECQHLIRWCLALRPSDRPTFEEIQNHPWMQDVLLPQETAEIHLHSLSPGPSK

GI50 (MV4-11 [1]): 4.88 µM | inhibition [15]: Active
Compound: Nc1ncnc2[nH]nc(Nc3ccc(F)cc3)c12
Activity (MV4-11 [2]): 13% | Activity (MV4-11 [3]): inactive | Activity (MV4-11 [4]): 72% | Activity (MV4-11 [5]): 9.4% | Activity (MV4-11 [6]): 10.2% | Activity (MV4-11 [7]): 8.4% | Activity (MV4-11 [8]): Active | Activity (MV4-11 [9]): Active | Activity (MV4-11 [10]): Active | Activity (MV4-11 [11]): 78.01% | Activity (MV4-11 [12]): 9.16% | Activity (MV4-11 [13]): 12.52% | Activity (MV4-11 [14]): 0.3%

Ki [16]: 5 µM | Ki [17]: 2.63 µM | GI50 (MV4-11 [1]): 5.73 µM | inhibition [18]: inactive | inhibition [19]: inactive | inhibition [20]: inactive | inhibition [21]: inactive | inhibition [22]: inactive | inhibition [23]: inactive | inhibition (Homo sapiens): inactive | inhibition [24]: 31% | inhibition [25]: inactive | inhibition [32]: Active
Compound: COCCCNC(=O)c1sc2ncnc(Nc3cc(C)cn(C)c3=O)c2c1C
Activity (MV4-11 [26]): 6% | Activity (MV4-11 [27]): inactive | Activity (MV4-11 [28]): 72.5% | Activity (MV4-11 [29]): 12.5% | Activity (MV4-11 [30]): 8.1% | Activity (MV4-11 [31]): 6.9% | Activity (MV4-11 [33]): inactive | Activity (MV4-11 [34]): inactive | Activity (MV4-11 [35]): Active | Activity (MV4-11 [36]): Active | Activity (MV4-11 [37]): Active | Activity (MV4-11 [38]): 83.96% | Activity (MV4-11 [39]): 4.52% | Activity (MV4-11 [40]): 11.4% | Activity (MV4-11 [41]): 0.1%
